The source made the active and inactive calls. No cut-off for these calls is given here.
Tests used:
[1] = target: T1, Nuclear factor erythroid 2-related factor 2 (Mus musculus) (UniProt Q60795); assay: Activation of Nrf2 in mouse RAW264.7 cells assessed as upregulation of HO1 protein expression at 50 uM after 3 hrs by Western blotting analysis; format: cell-based
T1 sequence (whole entry): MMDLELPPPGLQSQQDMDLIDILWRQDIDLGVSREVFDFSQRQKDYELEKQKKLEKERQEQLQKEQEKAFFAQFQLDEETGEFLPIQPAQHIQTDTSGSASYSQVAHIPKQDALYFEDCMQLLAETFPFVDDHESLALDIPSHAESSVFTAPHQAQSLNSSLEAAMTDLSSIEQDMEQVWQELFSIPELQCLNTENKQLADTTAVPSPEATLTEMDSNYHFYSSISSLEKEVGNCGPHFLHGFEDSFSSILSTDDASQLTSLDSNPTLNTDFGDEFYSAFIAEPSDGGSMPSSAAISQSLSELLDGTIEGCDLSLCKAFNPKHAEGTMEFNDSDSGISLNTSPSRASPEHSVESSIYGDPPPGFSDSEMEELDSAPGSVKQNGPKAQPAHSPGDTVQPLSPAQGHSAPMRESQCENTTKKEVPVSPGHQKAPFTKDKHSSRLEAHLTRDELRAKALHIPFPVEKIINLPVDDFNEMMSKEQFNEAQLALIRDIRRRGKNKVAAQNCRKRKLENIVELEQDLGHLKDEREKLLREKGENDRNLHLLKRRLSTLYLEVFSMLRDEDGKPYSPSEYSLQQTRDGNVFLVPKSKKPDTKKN
Method in brief: (§1)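 HO-1 protein in whole-cell lysates (20 μg/lane) of serum-starved RAW264.7 cells after 6 h at 10-50 μM or 50 μM for 1-6 h in serum-free medium, 0.1% DMSO control. Chemiluminescent Western blot; HO-1 densitometry normalized to actin, mean of three experiments.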

RAW264.7 [2] = assay: Induction of ROS generation in mouse RAW264.7 cells at 50 uM after 2 hrs by flow cytometric analysis; format: functional
Method in brief: (§2)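 Serum-starved RAW264.7 cells treated 2 h at 10-50 μM; 100 μM TBHP for 30 min as positive control. Medium replaced, cells loaded with 10 μM carboxy-H₂DCFDA for 15 min at 37 °C. Flow cytometry (488 nm excitation, 525 nm emission, 10,000 events) gave percentage of cells with raised ROS; mean ± SD of three experiments.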

[3] = target: T1, Nuclear factor erythroid 2-related factor 2 (Mus musculus); assay: Activation of Nrf2 in mouse RAW264.7 cells assessed as reduction of KEAP1 protein level at 10 to 50 uM after 6 hrs by Western blotting analysis; format: cell-based
Method in brief: (§3)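 Whole-cell lysates (20 μg/lane) from serum-starved RAW264.7 cells given 10-50 μM for 6 h or 50 μM for 1-6 h in serum-free medium, 0.1% DMSO vehicle. Keap1 and actin detected by chemiluminescent Western blot; Keap1 band intensity normalized to actin, mean of three experiments.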

[4] = target: T1, Nuclear factor erythroid 2-related factor 2 (Mus musculus); assay: Activation of Nrf2 in mouse RAW264.7 cells assessed as upregulation of HO1 protein expression at 25 uM after 6 hrs by Western blotting analysis; format: cell-based; method in brief: as §1
[5] = Drug metabolism in culture medium assessed as 7-O-galloylquercetin level; format: physicochemical
Method in brief: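 Compound incubated in culture medium without cells. Medium aliquots diluted 1:1 in methanol with 5% acetic acid, centrifuged, and analysed by phenyl-column UPLC with negative-mode ESI-QqTOF MS.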

RAW264.7 [6] = assay: Drug metabolism in mouse RAW264.7 cells assessed as 7-O-galloylquercetin level at 50 uM after 6 hrs by HPLC/ESI-QqTOF/MS analysis; format: ADME, cell-based; conditions: raw264.7, 6 h
Method in brief: (§4)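 Cells given 50 μM for up to 6 h, then scraped, washed twice in PBS and sonicated in methanol with 5% acetic acid. Supernatant analysed by UPLC on a phenyl column (water/1% acetic acid/methanol to methanol gradient, 35 °C) with negative ESI-QqTOF MS. Contents expressed as nmol per 10⁶ cells.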

[7] = target: T1, Nuclear factor erythroid 2-related factor 2 (Mus musculus); assay: Activation of Nrf2 in mouse RAW264.7 cells assessed as upregulation of HO1 protein expression at 10 uM after 6 hrs by Western blotting analysis; format: cell-based; method in brief: as §1
RAW264.7 [8] = assay: Drug uptake in mouse RAW264.7 cells measured per 10^6 cells at 50 uM after 3 hrs; format: ADME, cell-based; conditions: raw264.7, 3 h; method in brief: as §4
[9] = target: T1, Nuclear factor erythroid 2-related factor 2 (Mus musculus); assay: Activation of Nrf2 in mouse RAW264.7 cells assessed as upregulation of HO1 protein expression at 50 uM after 4 hrs by Western blotting analysis relative to untreated control; format: cell-based; method in brief: as §1
[10] = target: T1, Nuclear factor erythroid 2-related factor 2 (Mus musculus); assay: Activation of Nrf2 in mouse RAW264.7 cells assessed as upregulation of HO1 protein expression at 50 uM after 6 hrs by Western blotting analysis relative to untreated control; format: cell-based; method in brief: as §1
[11] = target: T1, Nuclear factor erythroid 2-related factor 2 (Mus musculus); assay: Activation of Nrf2 in mouse RAW264.7 cells assessed as reduction of KEAP1 protein level at 50 uM after 3 hrs by Western blotting analysis; format: cell-based; method in brief: as §3
RAW264.7 [12] = assay: Drug uptake in mouse RAW264.7 cells at 50 uM after 10 mins; format: ADME, cell-based; conditions: raw264.7, 10 min; method in brief: as §4
[13] = target: T1, Nuclear factor erythroid 2-related factor 2 (Mus musculus); assay: Activation of Nrf2 in mouse RAW264.7 cells assessed as upregulation of HO1 protein expression at 10 to 50 uM after 6 hrs by Western blotting analysis; format: cell-based; method in brief: as §1
RAW264.7 [14] = assay: Induction of ROS generation in mouse RAW264.7 cells at 25 uM after 2 hrs by flow cytometric analysis; format: functional; method in brief: as §2
[15] = target: T1, Nuclear factor erythroid 2-related factor 2 (Mus musculus); assay: Activation of Nrf2 in mouse RAW264.7 cells assessed as cytosolic accumulation at 50 uM after 2 hrs by Western blotting analysis; format: cell-based
Method in brief: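 Serum-starved RAW264.7 cells treated 30 min to 3 h (10-50 μM for 3 h, or 50 μM time course); 0.1% DMSO control, 50 μM quercetin positive control. Cytosolic fraction from hypotonic HEPES pH 7.9 buffer with 0.1% NP-40; nuclear fraction by 420 mM NaCl extraction. 30 μg/lane blotted for Nrf2 and actin; Nrf2/actin densitometry, mean of three experiments.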

RAW264.7 [16] = assay: Stability in mouse RAW264.7 cells assessed as gallic acid level at 50 uM after 6 hrs by HPLC/MS analysis; format: ADME, cell-based; conditions: raw264.7, 6 h
[17] = target: T1, Nuclear factor erythroid 2-related factor 2 (Mus musculus); assay: Activation of Nrf2 in mouse RAW264.7 cells assessed as induction of Hmox1 mRNA expression at 50 uM after 6 hrs by real-time PCR analysis in presence of SP600125; format: cell-based
Method in brief: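 Pretreatment 30 min with 0.1% DMSO, 15 μM PD98059, 15 μM SB203580 or 30 μM SP600125, then 50 μM agent for 6 h in serum-free medium. Hmox1 mRNA by TaqMan qPCR normalized to Gapdh, given as percent of agent-induced expression; mean ± SD of three experiments.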

RAW264.7 [18] = assay: Induction of ROS generation in mouse RAW264.7 cells at 10 to 50 uM after 2 hrs by flow cytometric analysis; format: functional, cell-based; method in brief: as §2
[19] = target: Mitogen-activated protein kinase 8 (Mus musculus) (UniProt Q91Y86); assay: Activation of JNK1 in mouse RAW264.7 cells assessed as phosphorylation at Thr183/Tyr185 at 50 uM after 30 mins to 4 hrs by Western blotting analysis; format: cell-based; conditions: TDE = time-dependent effect
Sequence of Mitogen-activated protein kinase 8 (Mus musculus) (Q91Y86 whole entry): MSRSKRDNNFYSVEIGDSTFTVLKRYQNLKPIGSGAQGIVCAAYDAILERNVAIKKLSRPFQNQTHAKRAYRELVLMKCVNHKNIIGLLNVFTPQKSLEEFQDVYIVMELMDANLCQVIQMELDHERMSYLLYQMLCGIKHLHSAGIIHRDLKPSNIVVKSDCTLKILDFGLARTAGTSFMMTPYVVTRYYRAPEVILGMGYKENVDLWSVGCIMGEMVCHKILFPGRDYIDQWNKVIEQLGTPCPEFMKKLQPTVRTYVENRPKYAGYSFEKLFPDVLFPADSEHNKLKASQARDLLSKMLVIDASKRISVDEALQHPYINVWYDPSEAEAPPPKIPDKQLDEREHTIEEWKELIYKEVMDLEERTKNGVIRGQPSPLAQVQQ
Method in brief: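 Serum-starved RAW264.7 cells exposed in serum-free medium for 30 min to 4 h; 5 μM anisomycin for 30 min as positive control. Whole-cell lysates (30 μg/lane) blotted for JNKs dually phosphorylated at Thr183/Tyr185 and total JNKs, chemiluminescent detection.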

O=C(Oc1cc(O)c2c(c1)O[C@H](c1ccc(O)c(O)c1)[C@@H](O)C2=O)c1cc(O)c(O)c(O)c1
fold change (FC) [1]: 1.3 | Activity (RAW264.7 [2]): 29% | Activity [3]: Dose-dependent effect | fold change (FC) [4]: 1.6 | Drug metabolism [5]: Not Active | Drug metabolism (RAW264.7 [6]): Active | fold change (FC) [7]: 1.1 | Drug uptake (RAW264.7 [8]): 1.03 nmol | fold change (FC) [9]: 1.6 | fold change (FC) [10]: 2.5 | Activity [11]: Active | Drug uptake (RAW264.7 [12]): 85% | Activity [13]: Dose-dependent effect | Activity (RAW264.7 [14]): 19% | Activity [15]: Active | Stability (RAW264.7 [16]): Stable | Activity [17]: 90% | Activity (RAW264.7 [18]): Active | Activity [19]: tde

Reference: ChEMBL document CHEMBL2331476, “A novel semisynthetic flavonoid 7-O-galloyltaxifolin upregulates heme oxygenase-1 in RAW264.7 cells via MAPK/Nrf2 pathway” (J Med Chem, 2013)
